Data published in ChEMBL document CHEMBL4011639, “Discovery of Novel Nucleotide Prodrugs with Improved Potency Against HCV Variants Carrying NS5B S282T Mutation” (J Med Chem, 2017).

Assays:
[1] = Inhibition of wild type NS5B in HCV genotype 1b replicon expressed in human HuH7 cells after 72 hrs by bright Glo-luciferase reporter gene assay; type: cell-based, Hepatitis C virus subtype 1b; conditions: Hepatitis C virus, Huh-7, 72 h
Outline: (§1)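 Huh7 cells carrying HCV genotype 1b replicon, 8000 per well, in duplicate 3-fold dilution series with 0.5% DMSO final; 72 h at 37 °C, 5% CO2. Viability read by Cell Titer-Fluor fluorescence after 5 min; replicon inhibition read by Bright-Glo luciferase luminescence in the same wells. EC50 and CC50 come from curve fitting.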

[2] = test system: Huh-7; experiment: Cytotoxicity against human HuH7 cells assessed as reduction in cell viability up to 100 uM after 72 hrs by Cell Titer-Fluor Cell assay; type: cell-based; conditions: huh-7, 72 h; outline: as §1
[3] = Half life in human plasma […] by LC/MS/MS analysis; type: ADME, cell-free
Outline: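 Pooled human plasma adjusted to pH 7.4 and prewarmed, then spiked to 2 μM final from a 200 μM DMSO working solution, in duplicate. Sampled at 0, 10, 30, 60 and 120 min and quenched with acetonitrile containing tolbutamide and buspirone. LC/MS/MS (MRM) peak area ratios; ke from linear regression of the initial linear phase, t1/2 = ln2/ke.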

[4] = Half life in human liver S9 fraction at 10 uM by LC/MS/MS analysis; type: ADME
Outline: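 Compound at 10 μM working solution (1% DMSO, 5% MeOH in 100 mM Tris) incubated at 37 °C with human liver S9 at 1 mg protein/mL final. Reactions stopped with cold acetonitrile containing tolbutamide internal standard at 0, 5, 10, 20, 30 and 60 min. Parent measured by LC/MS/MS (MRM) as analyte/IS peak area ratio, given as percent remaining versus 0 min; half-life fitted.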

[5] = test system: Hepatitis C virus subtype 1b; experiment: Ratio of EC50 for HCV genotype 1b replicon NS5B S282T mutant to EC50 for wild type HCV genotype 1b replicon NS5B
Outline: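 Huh7 cells carrying wild-type or S282T mutant HCV genotype 1b replicon, 8000 cells per well, exposed to 3-fold compound dilution series (0.5% DMSO final, duplicates) for 72 h at 37 °C, 5% CO2. Replicon activity read by Bright-Glo luciferase luminescence. EC50 averaged from duplicate determinations; ratio taken as S282T EC50 over wild-type EC50.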

EC50 [1] | SMILES | Activity [2] | half-life [3] | half-life at 10 µM [4] | Ratio EC50 [5]
2.25 µM | CC(C)OC(=O)[C@H](C)N[P@](=O)(OC[C@H]1O[C@@H](n2ccc(NC(=O)C3CC3)nc2=O)[C@](C)(F)[C@@H]1O)Oc1ccccc1 | Non-Toxic | – | – | –
3.87 µM | CC(C)OC(=O)Nc1ccn([C@@H]2O[C@H](CO[P@@](=O)(N[C@@H](C)C(=O)OC(C)C)Oc3ccccc3)[C@@H](O)[C@@]2(C)F)c(=O)n1 | Non-Toxic | – | – | –
2.2 µM | CC(C)OC(=O)[C@H](C)N[P@](=O)(OC[C@H]1O[C@@H](n2ccc(NC(=O)C(C)C)nc2=O)[C@](C)(F)[C@@H]1O)Oc1ccccc1 | Non-Toxic | – | – | –
> 10 µM | CC(C)OC(=O)[C@H](C)N[P@](=O)(OC[C@H]1O[C@@H](n2ccc(NC(=O)OC3CCCCC3)nc2=O)[C@](C)(F)[C@@H]1O)Oc1ccccc1 | Non-Toxic | – | – | –
4.08 µM | CC(C)OC(=O)[C@H](C)N[P@](=O)(OC[C@H]1O[C@@H](n2ccc(NC(=O)/C=C/c3ccccc3)nc2=O)[C@](C)(F)[C@@H]1O)Oc1ccccc1 | Non-Toxic | – | – | –
> 10 µM | CC(C)OC(=O)[C@H](C)N[P@](=O)(OC[C@H]1O[C@@H](n2ccc(NC(=O)OCc3ccccc3)nc2=O)[C@](C)(F)[C@@H]1O)Oc1ccccc1 | Non-Toxic | – | – | –
> 10 µM | COc1ccc(C(=O)Nc2ccn([C@@H]3O[C@H](CO[P@@](=O)(N[C@@H](C)C(=O)OC(C)C)Oc4ccccc4)[C@@H](O)[C@@]3(C)F)c(=O)n2)cc1 | Non-Toxic | – | – | –
8.36 µM | CCOC(=O)Nc1ccn([C@@H]2O[C@H](CO[P@@](=O)(N[C@@H](C)C(=O)OC(C)C)Oc3ccccc3)[C@@H](O)[C@@]2(C)F)c(=O)n1 | Non-Toxic | – | – | –
1.11 µM | CC(C)C(=O)OC[C@H]1O[C@@H](n2ccc(N)nc2=O)[C@](C)(F)[C@@H]1OC(=O)C(C)C [MERICITABINE] | Non-Toxic | – | – | –
4.2 µM | CC(C)OC(=O)[C@H](C)N[P@](=O)(OC[C@H]1O[C@@H](n2ccc(NC(=O)C3CCCCC3)nc2=O)[C@](C)(F)[C@@H]1O)Oc1ccccc1 | Non-Toxic | – | – | –
1.04 µM | CC(=O)Nc1ccn([C@@H]2O[C@H](CO[P@@](=O)(N[C@@H](C)C(=O)OC(C)C)Oc3ccccc3)[C@@H](O)[C@@]2(C)F)c(=O)n1 | Non-Toxic | – | – | –
> 10 µM | CCC(CC)C(=O)Nc1ccn([C@@H]2O[C@H](CO[P@@](=O)(N[C@@H](C)C(=O)OC(C)C)Oc3ccccc3)[C@@H](O)[C@@]2(C)F)c(=O)n1 | Non-Toxic | – | – | –
1.99 µM | CC(C)OC(=O)[C@H](C)N[P@](=O)(OC[C@H]1O[C@@H](n2ccc(NC(=O)c3ccccc3)nc2=O)[C@](C)(F)[C@@H]1O)Oc1ccccc1 | Non-Toxic | – | – | –
1.32 µM | CC(C)OC(=O)[C@H](C)N[P@](=O)(OC[C@H]1O[C@@H](n2ccc(NC(=O)Cc3ccccc3)nc2=O)[C@](C)(F)[C@@H]1O)Oc1ccccc1 | Non-Toxic | – | – | –
0.19 µM | CCCCC(=O)Nc1ccn([C@@H]2O[C@H](CO[P@@](=O)(N[C@@H](C)C(=O)OC(C)C)Oc3ccccc3)[C@@H](O)[C@@]2(C)F)c(=O)n1 | Non-Toxic | – | – | –
> 10 µM | CCCCCOC(=O)Nc1ccn([C@@H]2O[C@H](CO[P@@](=O)(N[C@@H](C)C(=O)OC(C)C)Oc3ccccc3)[C@@H](O)[C@@]2(C)F)c(=O)n1 | Non-Toxic | – | – | –
6.01 µM | CCCOC(=O)Nc1ccn([C@@H]2O[C@H](CO[P@@](=O)(N[C@@H](C)C(=O)OC(C)C)Oc3ccccc3)[C@@H](O)[C@@]2(C)F)c(=O)n1 | Non-Toxic | – | – | –
0.67 µM | CC(C)CCC(=O)Nc1ccn([C@@H]2O[C@H](CO[P@@](=O)(N[C@@H](C)C(=O)OC(C)C)Oc3ccccc3)[C@@H](O)[C@@]2(C)F)c(=O)n1 | Non-Toxic | – | – | –
1.92 µM | CC(C)OC(=O)[C@H](C)N[P@](=O)(OC[C@H]1O[C@@H](n2ccc(NC(=O)c3ccc(Cl)cc3)nc2=O)[C@](C)(F)[C@@H]1O)Oc1ccccc1 | Non-Toxic | – | – | –
1.47 µM | CC(C)OC(=O)[C@H](C)N[P@](=O)(OC[C@H]1O[C@@H](n2ccc(NC(=O)CCc3ccccc3)nc2=O)[C@](C)(F)[C@@H]1O)Oc1ccccc1 | Non-Toxic | – | – | –
> 10 µM | CCC(CC)OC(=O)Nc1ccn([C@@H]2O[C@H](CO[P@@](=O)(N[C@@H](C)C(=O)OC(C)C)Oc3ccccc3)[C@@H](O)[C@@]2(C)F)c(=O)n1 | Non-Toxic | – | – | –
1.48 µM | CCC(=O)Nc1ccn([C@@H]2O[C@H](CO[P@@](=O)(N[C@@H](C)C(=O)OC(C)C)Oc3ccccc3)[C@@H](O)[C@@]2(C)F)c(=O)n1 | Non-Toxic | – | – | –
1.64 µM | CCCC(CCC)C(=O)Nc1ccn([C@@H]2O[C@H](CO[P@@](=O)(N[C@@H](C)C(=O)OC(C)C)Oc3ccccc3)[C@@H](O)[C@@]2(C)F)c(=O)n1 | Non-Toxic | – | – | –
4.02 µM | CC(C)OC(=O)[C@H](C)N[P@](=O)(OC[C@H]1O[C@@H](n2ccc(NC(=O)C(C)(C)Oc3ccc(Cl)cc3)nc2=O)[C@](C)(F)[C@@H]1O)Oc1ccccc1 | Non-Toxic | – | – | –
0.19 µM | CC(C)OC(=O)[C@H](C)N[P@](=O)(OC[C@H]1O[C@@H](n2ccc(NC(=O)C3CCC3)nc2=O)[C@](C)(F)[C@@H]1O)Oc1ccccc1 | Non-Toxic | – | – | –
> 10 µM | CCCCCCOC(=O)Nc1ccn([C@@H]2O[C@H](CO[P@@](=O)(N[C@@H](C)C(=O)OC(C)C)Oc3ccccc3)[C@@H](O)[C@@]2(C)F)c(=O)n1 | Non-Toxic | – | – | –
> 10 µM | CC(C)COC(=O)Nc1ccn([C@@H]2O[C@H](CO[P@@](=O)(N[C@@H](C)C(=O)OC(C)C)Oc3ccccc3)[C@@H](O)[C@@]2(C)F)c(=O)n1 | Non-Toxic | – | – | –
2.61 µM | CCCCOC(=O)Nc1ccn([C@@H]2O[C@H](CO[P@@](=O)(N[C@@H](C)C(=O)OC(C)C)Oc3ccccc3)[C@@H](O)[C@@]2(C)F)c(=O)n1 | Non-Toxic | – | – | –
0.25 µM | CCCCCC(=O)Nc1ccn([C@@H]2O[C@H](CO[P@@](=O)(N[C@@H](C)C(=O)OC(C)C)Oc3ccccc3)[C@@H](O)[C@@]2(C)F)c(=O)n1 | Non-Toxic | – | – | –

SMILES | EC50 [1] | Activity [2] | half-life [3] | half-life at 10 µM [4] | Ratio EC50 [5]
CC(C)OC(=O)[C@H](C)N[P@](=O)(OC[C@H]1O[C@@H](n2ccc(=O)[nH]c2=O)[C@](C)(F)[C@@H]1O)Oc1ccccc1 [SOFOSBUVIR] | 0.15 µM | Non-Toxic | > 3.85 h | 0.802 h | 8.1
CC(C)OC(=O)[C@H](C)N[P@](=O)(OC[C@H]1O[C@@H](n2ccc(N)nc2=O)[C@](C)(F)[C@@H]1O)Oc1ccccc1 | 0.66 µM | Non-Toxic | > 3.85 h | 1.78 h | 4.1
